Consider ten compounds from ChEMBL document CHEMBL1137958, “2('),3(')-didehydro-2('),3(')-dideoxynucleosides are degraded to furfuryl alcohol under acidic conditions” (Bioorg Med Chem Lett, 2004).

For data set [1], the system named is CCRF-CEM. Kind of data set: Cytotoxicity was determined in CEM cells, relative to RVT. The class given is functional, cell-based. To be noted: Homo sapiens.
Data set [2] relates to Vero. Kind of data set: Cytotoxicity was determined in Vero cells, relative to RVT. The data set is classed as functional, cell-based. To be noted: Chlorocebus sabaeus.
Data set [3] can be described thus: Cytotoxicity was determined in PBM cells, relative to RVT. The data set is classed as functional, cell-based. The conditions noted are these: Homo sapiens, PBMC.
Data set [4] is described as follows: Estimated half-life at 20 degree C in 0.05 M pH 2 NaH2PO4 buffer. The class given is ADME. The conditions noted are these: phosphate buffer. A digest of the protocol: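 About 1 mg of nucleoside was dissolved in 0.05 M NaH2PO4 (pH 2.0) and stirred at ambient temperature for 24 h. Samples taken at 1 and 24 h were analysed by reverse-phase C18 HPLC, eluting with a gradient of 0.05 M triethylammonium bicarbonate to 70% acetonitrile. Half-life was estimated from the HPLC data, and TLC was run at 24 h.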

Data set [5] in a line: The anti-HIV-1 activity was assayed in activated human peripheral blood mononuclear (PBM) cells, relative to RVT. The data set is classed as functional.

The IC50 is the concentration at which inhibition is half-maximal. Lower therefore signals higher potency. For orientation: half-life means the time in which the quantity being followed falls by half. By EC50 is commonly meant the concentration giving half of the maximal effect. Low readings indicate an effect from little substance, high ones a need for much substance. What is called EC90 is the concentration at which the effect reaches the 90% level.

Consider `Nc1nc(=O)[nH]cc1F` [FLUCYTOSINE], for which the figures for the IC50 in data set [1], in data set [2] and in data set [3] were over 100 µM, over 100 µM and at least 100 µM, respectively.

Consider `Nc1nc2[nH]cnc2c(=O)[nH]1` [GUANINE], for which the figures for the IC50 in data set [1], in data set [2] and in data set [3] were 64.3 µM, 54.9 µM and over 100 µM, respectively.

Regarding `Nc1nc(O)c2ncn(C3C=CC(CO)O3)c2n1` (centres undefined), the half-life in data set [4] is under 2 min.

For `OCc1ccco1` [FURFURYL ALCOHOL], in data set [5], the EC50 is over 100 µM. Moreover, the EC90 in data set [5] was over 100 µM. For the same compound, the IC50 in data set [1], in data set [2] and in data set [3] was over 100 µM in each case.

Regarding `Cc1c[nH]c(=O)[nH]c1=O` [THYMINE], the IC50 in data set [1], in data set [2] and in data set [3] was over 100 µM each time.

Regarding `Cc1cn([C@H]2C=C[C@@H](CO)O2)c(=O)[nH]c1=O` [STAVUDINE], the half-life in data set [4] was 50000 min.

Consider `C[C@@H]1C[C@@H]([C@H](O)CC2CC(=O)NC(=O)C2)C(=O)[C@@H](C)C1` [CYCLOHEXIMIDE], for which the IC50 in data set [1] worked out at 0.08 µM; in data set [2] it was 0.53 µM; in data set [3], 0.46 µM.

In data set [5], `Cc1cn([C@H]2C[C@H](N=[N+]=[N-])[C@@H](CO)O2)c(=O)[nH]c1=O` [ZIDOVUDINE] showed an EC50 of 0.002 µM and an EC90 of 0.02 µM. Further, in data set [3], the IC50 was over 100 µM.

On to `Nc1nc(=O)n([C@@H]2C=C[C@H](CO)O2)cc1F` [ELVUCITABINE], for which a half-maximal response in data set [5] (EC50) required 0.067 µM. Also, the EC90 in data set [5] was found to be 1.9 µM. Also, the half-life in data set [4] is 45 min. Moreover, the IC50 in data set [1], in data set [2] and in data set [3] was over 100 µM throughout.

Turning to `Nc1nc(NC2CC2)c2ncn(C3C=CC(CO)O3)c2n1` (centres undefined), in data set [4], the half-life was 41 min.
